# Screening results as filed in PubChem.
# Rows were chosen to be rich in hits. Some 1.8% of all compounds tested hit in one or more screens of this group.
# EBI2 antag – antagonists of human EBI2 receptor; P32249; EBI2 beta-arrestin recruitment, luminescence, 7a,25-OHC stimulated; inhibition, % at 5 µM; actives 0.81% (n = 360,000); AID 651636; in the data active = inhibition above about 38%;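 also: enzyme fragment complementation signal reports receptor beta-arrestin coupling in cells; 0% = agonist plus DMSO wells and 100% = wells without agonist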
# CCR6 antagonist – blocks CCL20-driven beta-arrestin recruitment at human CCR6; CHO-K1 CCR6 PathHunter beta-arrestin, luminescence, CCL20-stimulated; inhibition, % at 20 µM; actives 0.49% (n = 340,000);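 active = compounds whose inhibition of the agonist-driven luminescence signal at 20 µM reaches about 50%, limit read from the data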;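 also: cells stimulated with CCL20 at 14 nM final; plate controls were DMSO with CCL20 for no effect and DMSO without agonist for full effect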
# APJ antag – APJ receptor antagonism | inhibition, % at 20 µM | CHO-K1 APJ beta-arrestin complementation, luminescence | actives 0.32% (n = 330,000) | P35414;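 active = inhibition above about 40% at 20 µM, limit read from the data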;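 also: cells challenged with 10 nM apelin-13 agonist together with compound; plate controls were apelin-13 plus DMSO wells for no effect and DMSO wells lacking apelin-13 for full effect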
# APJ agonist – APJ receptor agonism | P35414 | CHO-K1 APJ PathHunter beta-arrestin, luminescence; 0% DMSO wells, 100% apelin | activation, % at 20 µM | actives 0.11% (n = 330,000);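 active = activation more than six SD over the plate average, tested at 20 µM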;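 also: 0% = DMSO alone and 100% = apelin-13 at 10 nM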
#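 Assay system: CHO-K1 cells stably expressing ProLink-tagged human APJ and arrestin–beta-gal acceptor. Compound dosing: 20 µM single point, 1% DMSO. Times: 16-18 h seeding, 90 min dark compound exposure, 60 min detection. Detection: beta-gal luminescence. Evaluation: APJ–arrestin association signal. Controls: negative DMSO alone, positive Apelin-13 at 10 nM.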
# CXCR6 inh – blocks human CXCR6 beta-arrestin recruitment. O00574. CHO-K1 PathHunter CXCR6 beta-arrestin, luminescence. inhibition, % at 20 µM. actives 0.36% (n = 360,000); in the data active = inhibition above about 34%, passing the limit was not always enough;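 also: antagonist mode with CXCL16 agonist at 10 nM final; 0% = 10 nM CXCL16 with DMSO and 100% = unstimulated wells without agonist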
# B2AR ag – activates human beta-2 adrenergic receptor causing internalization; response, % (concentration not given with the values); Am2.2-beta2AR cells, FAP receptor internalization, flow cytometry; actives 0.43% (n = 340,000);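 active = response above a set limit, near 3 SD of response in nonfluorescent compounds, cut at about 42% in these data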
# Target sequence (P07550 whole entry, looked up): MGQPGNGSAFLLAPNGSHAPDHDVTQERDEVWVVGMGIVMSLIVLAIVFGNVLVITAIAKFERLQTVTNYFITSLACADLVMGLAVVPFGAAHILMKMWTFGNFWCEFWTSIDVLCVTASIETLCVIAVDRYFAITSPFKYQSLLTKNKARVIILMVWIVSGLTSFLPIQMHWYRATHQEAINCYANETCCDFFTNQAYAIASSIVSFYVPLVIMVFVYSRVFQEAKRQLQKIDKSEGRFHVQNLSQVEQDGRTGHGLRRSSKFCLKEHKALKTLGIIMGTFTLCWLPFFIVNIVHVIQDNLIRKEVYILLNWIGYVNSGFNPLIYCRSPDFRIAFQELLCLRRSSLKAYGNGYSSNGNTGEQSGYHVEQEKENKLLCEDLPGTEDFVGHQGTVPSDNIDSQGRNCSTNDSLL
# EBI2 conf – EBI2 (human) antagonism, single concentration confirmation. EBI2 beta-arrestin luminescence, 7a,25-OHC antagonism. shares compounds with EBI2 antag. AID 651997. inhibition, % at 5 µM. actives 29% (n = 2,400);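 active = inhibition of at least 50%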
# EBI2 ag – counter-screen for EBI2 antagonists: EBI2 agonist activity; EBI2-expressing cells, agonist mode, luminescence, 60 min; 0% vehicle, 100% 7α,25-dihydroxycholesterol control; 2,400 tested, under 10 active; shares compounds with EBI2 antag; AID 652000; activation, % at 5 µM;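 active = activation of at least 50%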
# bGal cs – inhibits E. coli beta-galactosidase, counter-screen for EBI2 antagonists | shares compounds with EBI2 antag | actives 1% (n = 2,400) | inhibition, % at 5 µM | AID 652176 | purified beta-galactosidase, luminescent Galacton Star, 15 min;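 active = replicate-average signal at least 3 plate SD below neutral wells, shown as high inhibition, flagging enzyme-inhibiting false positives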;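 also: 0% = DMSO wells with enzyme and 100% = wells lacking enzyme; higher means stronger loss of beta-gal luminescence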
# Active calls of the source: *; x = no result given.
SMILES,EBI2 antag,CCR6 antagonist,APJ antag,APJ agonist,CXCR6 inh,B2AR ag,EBI2 conf,EBI2 ag,bGal cs
CC1(C)CC(=O)C=C(c2n[nH]nc2-c2ccccc2)C1,-5,x,x,x,1,x,x,x,x
O=C(CN(c1ccccc1)S(=O)(=O)c1ccccc1)NCCSc1nc2ccccc2s1,59*,-2,24,-1,8,6,53*,1,-3
O=C(Cn1nnc(-c2ccc(Cl)cc2)n1)NC(=O)NC1CCCC1,-2,x,x,x,5,x,x,x,x
CN(Cc1cc(Cl)cc(Cl)c1)CC(C(=O)c1ccccc1)c1ccccc1 (configuration not stated),-10,31,x,x,2,-2,x,x,x
C[C@H](CO)N1C[C@H](C)[C@@H](CN(C)S(C)(=O)=O)Oc2ccc(NS(=O)(=O)c3cn(C)cn3)cc2C1=O,-13,14,0,-6,-2,3,x,x,x
CCOC(=O)N1CC=C2C(C#N)=C(N)C(C#N)(C#N)[C@H](c3ccc(OCC)c(OCC)c3)[C@H]2C1,20,17,22,-3,6,3,x,x,x
Cc1ccc(N2C(=O)C3C4C=CC(CC4)C3C2=O)cc1[N+](=O)[O-] (configuration not stated),9,-2,-15,-2,3,0,x,x,x
COc1cccc(NC(=O)CCC(=O)N2CC(C)Oc3ccc(C)cc32)c1 (configuration not stated),10,10,-3,-3,-4,-1,x,x,x
O=C(c1ccc(Cl)cc1)N1CCN(C(=O)C2CCCCC2)CC1,60*,3,5,1,-4,-4,17,3,3
OC(c1ccccc1)(c1ccccc1)C1CCN(CCCOc2cccc(OC(F)(F)F)c2)CC1,-6,x,x,x,-10,x,x,x,x
COc1cc(C(=O)N2CCN(C(=O)c3cc(-c4ccc(Br)cc4)n[nH]3)CC2)cc(OC)c1OC,52*,4,-51,-1,2,3,10,-1,-13
Cc1cc(C)c(S(=O)(=O)N2CCN(C(=O)c3c(C)nn(-c4ccccc4)c3Cl)CC2)c(C)c1,-7,2,x,x,-1,24,x,x,x
COc1cc(NC(=S)Nc2cccc(Cl)c2Cl)c(OC)cc1Cl,1,16,4,-5,2,-9,x,x,x
CC(=O)CSc1ccc(-c2nc3cc(C)c(C)cc3[nH]2)cn1,31,-10,-4,-3,-16,21,x,x,x
O=C(Nc1ccc2ccccc2n1)c1ccc(Cl)cc1,61*,10,6,-2,5,-6,39,-1,7
COc1ccc(-c2noc(CSc3nnc(Cc4ccccc4)n3-c3ccc(Cl)cc3)n2)cc1,39*,23,-16,-5,19,-8,14,0,2
Cc1cc(NC(=O)CCC(=O)N(CC(=O)NC2CCCC2)c2ccc(Cl)cc2)no1,-9,7,-14,-1,-4,-2,x,x,x
COC(=O)C[C@H]1CC[C@H](NC(=O)Nc2ccccc2F)[C@@H](CO)O1,-15,x,x,x,x,x,x,x,x
O=C(c1ccc(Cl)c(Cl)c1)c1cc(-c2ccccn2)c(N2CCOCC2)s1,65*,17,-4,0,-1,-4,31,2,3
CCN(CC(=O)NCc1ccc(Cl)cc1)C(=O)CSc1ccc(Br)cc1,68*,-2,5,0,4,-8,35,0,5
CC1(C(=O)Nc2ccc(F)cc2F)CCN1C(=O)Cc1ccccc1 (configuration not stated),3,x,x,x,4,x,x,x,x
C/C=C\C=C\C(=O)N1CC2(CC(c3cccc(NC(=O)COc4ccc(Cl)cc4)c3)=NO2)C[C@H]1C(N)=O (some centres not stated),48*,-4,-38,9,-8,-5,47,1,5
O=C(COC(=O)COc1ccc(Br)cc1)NC1CCCC1,-6,13,-2,-3,-9,-3,x,x,x
CCCCc1ccc(S(=O)(=O)NC(=O)C2(C)CCN2C(=O)C/C=C/c2ccccc2)cc1 (configuration not stated),2,x,x,x,-6,x,x,x,x
O=C(COc1ccc(Br)cc1)N1CCC(c2ccccc2)C1 (configuration not stated),87*,9,8,-5,6,-3,84*,-1,5
SMILES,EBI2 antag,CCR6 antagonist,APJ antag,APJ agonist,CXCR6 inh,B2AR ag,EBI2 conf,EBI2 ag,bGal cs
Cc1nn(-c2ccccc2)c(C)c1/C=N/NC(=O)c1cc(-c2ccc(Br)s2)[nH]n1,59*,-6,-9,-3,11,18,22,0,8
Cc1ccc(Nc2nnc(SC(C)C(=O)NCC3CCCO3)s2)cc1C (configuration not stated),46*,0,17,-10,-6,-5,24,-1,-15
CCc1nc2ccc(C(=O)N(C)Cc3ccccc3)cn2c1N(C)Cc1ccc(OC)cc1,8,x,x,x,5,x,x,x,x
CCC1CSC(Nc2ccc(C(=O)/C=C/c3ccc(Br)cc3)cc2)=N1 (configuration not stated),61*,15,9,-5,3,11,55*,1,1
CS(=O)(=O)N1CCN(C(=O)COc2ccc3ccccc3c2)CC1,79*,7,-9,-1,1,-3,46,1,5
O=C(NCc1ccccc1)c1ccc(OC2CSC2)cc1,30,-4,2,2,-2,14,x,x,x
O=C1CCC2c3[nH]c4ccccc4c3CCN12 (configuration not stated),-9,x,x,x,3,x,x,x,x
COc1cccc(-c2csc(N3CCN(C(=O)Nc4ccc(F)cc4)CC3)n2)c1,7,17,1,0,-13,20,x,x,x
COc1ccc([C@H]2CC(=O)C=C(c3cccc4c3sc3ccccc34)C2)cc1OC,59*,15,-17,-2,1,-1,16,0,-13
C(=C\c1nccc2c1[nH]c1ccccc12)/c1ccccc1,55*,-20,6,0,-10,2,35,2,-2
CNC(=O)/C(C#N)=C/c1ccc(-c2nc3ccccc3s2)o1,53*,5,5,0,1,-2,30,-1,-11
O=S(=O)(Nc1ccc(N=Nc2ccccc2)cc1)c1ccccc1,0,37,26,-5,26,-5,x,x,x
CCc1ccc(N2CC(C(=O)Nc3ccc(S(=O)(=O)N4CCCCC4)cc3)CC2=O)cc1 (configuration not stated),81*,12,1,6,6,7,60*,-1,5
NC(=S)NN=C1C=CCCC1,11,17,x,x,-1,-2,x,x,x
